# Laboratory results reported in ChEMBL document CHEMBL1131508, “Spiro[1H-indene-1,4'-piperidine] derivatives as potent and selective non-peptide human somatostatin receptor subtype 2 (sst2) agonists” (J Med Chem, 1998).
# Columns and labels:
# Assay type in all cases: cell-based
# [1] = target: Somatostatin receptor type 2 (Homo sapiens, UniProt P30874); assay: Binding affinity towards human sst2 receptor expressed in CHO-K1 cells
# Outline: (§1)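 Competitive radioligand binding. Each point was run in triplicate, and each compound was tested in at least two separate experiments.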
# [2] = target: Somatostatin receptor type 3 (Homo sapiens, UniProt P32745); assay: Binding affinity towards human sst3 receptor expressed in CHO-K1 cells; outline: as §1
# Somatostatin receptor type 3, sequence (P32745 whole entry): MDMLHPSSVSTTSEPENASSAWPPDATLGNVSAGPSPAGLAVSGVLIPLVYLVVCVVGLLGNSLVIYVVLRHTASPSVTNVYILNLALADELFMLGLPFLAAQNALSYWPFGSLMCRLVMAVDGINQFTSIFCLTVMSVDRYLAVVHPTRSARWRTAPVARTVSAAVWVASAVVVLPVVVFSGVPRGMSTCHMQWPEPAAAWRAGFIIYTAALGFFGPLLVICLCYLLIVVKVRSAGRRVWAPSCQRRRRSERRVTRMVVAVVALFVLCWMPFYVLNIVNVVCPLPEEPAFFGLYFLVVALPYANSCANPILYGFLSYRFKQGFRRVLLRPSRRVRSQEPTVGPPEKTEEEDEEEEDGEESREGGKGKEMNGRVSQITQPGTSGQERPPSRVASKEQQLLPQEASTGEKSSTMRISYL
# [3] = target: Somatostatin receptor type 1 (Homo sapiens, UniProt P30872); assay: Binding affinity towards human sst1 receptor expressed in CHO-K1 cells; outline: as §1
# Somatostatin receptor type 1, sequence (P30872 whole entry): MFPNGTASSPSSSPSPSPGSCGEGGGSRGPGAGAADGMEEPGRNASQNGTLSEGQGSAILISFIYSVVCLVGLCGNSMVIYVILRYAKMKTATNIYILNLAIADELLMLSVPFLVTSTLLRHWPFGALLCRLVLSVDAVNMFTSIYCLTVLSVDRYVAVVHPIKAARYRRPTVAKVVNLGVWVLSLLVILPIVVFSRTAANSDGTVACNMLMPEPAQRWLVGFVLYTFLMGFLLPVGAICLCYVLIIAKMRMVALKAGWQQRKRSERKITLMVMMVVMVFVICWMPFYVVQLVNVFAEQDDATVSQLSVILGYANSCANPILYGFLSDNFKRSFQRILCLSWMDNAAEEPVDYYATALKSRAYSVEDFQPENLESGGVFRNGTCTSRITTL
# [4] = target: Somatostatin receptor type 4 (Homo sapiens, UniProt P31391); assay: Binding affinity towards human sst4 receptor expressed in CHO-K1 cells; outline: as §1
# Somatostatin receptor type 4, sequence (P31391 whole entry): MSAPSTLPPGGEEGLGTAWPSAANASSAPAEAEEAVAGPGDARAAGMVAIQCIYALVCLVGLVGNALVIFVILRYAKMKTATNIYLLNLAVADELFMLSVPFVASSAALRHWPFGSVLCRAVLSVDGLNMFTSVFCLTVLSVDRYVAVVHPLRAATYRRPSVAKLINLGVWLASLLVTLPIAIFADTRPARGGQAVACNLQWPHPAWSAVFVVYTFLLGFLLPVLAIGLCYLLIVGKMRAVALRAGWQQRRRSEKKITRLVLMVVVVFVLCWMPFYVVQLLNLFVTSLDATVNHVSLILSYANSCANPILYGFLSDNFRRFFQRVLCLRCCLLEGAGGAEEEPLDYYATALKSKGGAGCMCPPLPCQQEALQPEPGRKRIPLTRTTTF
# [5] = target: Somatostatin receptor type 5 (Homo sapiens, UniProt P35346); assay: Binding affinity towards human sst5 receptor expressed in CHO-K1 cells
# Somatostatin receptor type 5, sequence (P35346 whole entry): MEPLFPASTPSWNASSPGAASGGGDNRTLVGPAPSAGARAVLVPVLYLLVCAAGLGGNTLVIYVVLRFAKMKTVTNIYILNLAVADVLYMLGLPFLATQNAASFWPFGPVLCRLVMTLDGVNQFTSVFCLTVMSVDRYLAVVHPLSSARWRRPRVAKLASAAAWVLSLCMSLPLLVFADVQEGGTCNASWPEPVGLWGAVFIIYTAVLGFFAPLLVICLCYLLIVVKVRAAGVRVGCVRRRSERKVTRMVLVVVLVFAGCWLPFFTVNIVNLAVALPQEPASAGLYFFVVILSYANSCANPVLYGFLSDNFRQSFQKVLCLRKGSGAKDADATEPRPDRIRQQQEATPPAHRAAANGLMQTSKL
# Outline: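 Radioligand was labelled SRIF28. Points were run in triplicate, with at least two independent experiments per compound.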
# Somatostatin receptor type 2, sequence (P30874 whole entry): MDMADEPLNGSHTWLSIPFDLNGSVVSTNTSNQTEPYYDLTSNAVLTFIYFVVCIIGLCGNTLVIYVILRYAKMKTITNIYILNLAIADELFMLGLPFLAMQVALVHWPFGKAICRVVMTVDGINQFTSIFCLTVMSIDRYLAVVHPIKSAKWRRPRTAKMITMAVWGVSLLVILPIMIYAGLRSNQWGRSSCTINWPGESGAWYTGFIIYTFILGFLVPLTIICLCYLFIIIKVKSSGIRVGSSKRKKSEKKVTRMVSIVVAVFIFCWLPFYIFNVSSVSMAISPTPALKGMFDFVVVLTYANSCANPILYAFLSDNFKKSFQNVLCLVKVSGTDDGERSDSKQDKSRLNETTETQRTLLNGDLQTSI
Compound,Ki [1] [nM],Ki [2] [nM],Ki [3] [nM],Ki [4] [nM],Ki [5] [nM]
NCCCCC(NC(=O)[C@@H](Cc1c[nH]c2ccccc12)NC(=O)N1CCC2(C=Cc3ccccc32)CC1)C(N)=O (some centres undefined),53,–,–,–,–
NCCCCCNC(=O)[C@@H](Cc1c[nH]c2ccccc12)NC(=O)N1CCC2(C=Cc3ccccc32)CC1,46,2570,5380,6840,> 10000
NCCCCNC(=O)C(Cc1c[nH]c2ccccc12)NC(=O)N1CCC2(C=Cc3ccccc32)CC1 (centres undefined),–,5690,4260,> 10000,> 10000
NCCCNC(=O)[C@H](Cc1c[nH]c2ccccc12)NC(=O)N1CCC2(C=Cc3ccccc32)CC1,815,–,–,–,–
NCC1CCCC(CNC(=O)[C@H](Cc2c[nH]c3ccccc23)NC(=O)N2CCC3(C=Cc4ccccc43)CC2)C1 (some centres undefined),4,3610,537,2480,5020
NCCCCCCNC(=O)[C@H](Cc1c[nH]c2ccccc12)NC(=O)N1CCC2(C=Cc3ccccc32)CC1,225,–,–,–,–
NC[C@H]1CCC[C@@H](CNC(=O)[C@H](Cc2c[nH]c3ccccc23)NC(=O)N2CCC3(C=Cc4ccccc43)CC2)C1,20,3690,2430,2180,3320
NCCCCC(NC(=O)[C@H](Cc1c[nH]c2ccccc12)NC(=O)N1CCC2(C=Cc3ccccc32)CC1)C(=O)O (some centres undefined),1110,–,–,–,–
NC[C@@H]1CCC[C@H](CNC(=O)[C@H](Cc2c[nH]c3ccccc23)NC(=O)N2CCC3(C=Cc4ccccc43)CC2)C1,1.6,2950,1740,2000,4470
C[C@@H](O)[C@@H]1NC(=O)[C@H](Cc2ccccc2)NC(=O)[C@@H]2CCCN2C(=O)[C@H](Cc2ccc(O)cc2)NC(=O)[C@@H](Cc2c[nH]c3ccccc23)NC(=O)[C@H](CCCCN)NC1=O (stereo in doubt),0.5,–,–,–,–
